According to ChEMBL document CHEMBL1143559, “Design of potent and selective 2-aminobenzimidazole-based p38alpha MAP kinase inhibitors with excellent in vivo efficacy” (J Med Chem, 2005):

Assays:
Mus musculus [1] = assay: In vivo threshold minimum effective dose for inhibition of LPS-induced TNF-alpha production in mice after oral administration; assay type: functional
Cytochrome P450 3A4 = Cytochrome P450 3A4 (Homo sapiens, UniProt P08684); assay: In vitro inhibitory concentration against Cytochrome P450 3A4; assay type: ADME
[2] = biological target: Mitogen-activated protein kinase 14 (Homo sapiens, UniProt Q16539); assay: Inhibition of human recombinant Mitogen activated protein kinase p38 alpha activity using ATP[gamma-33P] and EGFR 21mer-peptide
Summary of the method: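 Recombinant human p38α, filter binding format with ATP[γ-33P] and EGFR 21-mer peptide substrate; IC50 in nM, n determinations per compound.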

Mus musculus [3] = species: Mus musculus; assay: Inhibitory concentration against TNF-alpha production in mouse macrophages; assay type: functional
[4] = (§1) Area under concentration-curve (from 0-infinity) for a compound in plasma of rats after oral administration; assay type: ADME; parameters: time infinity, route oral; details: rat
Rattus norvegicus [5] = assay: In vivo threshold minimum effective dose for inhibition of rat paw-swelling after oral bid dosing for 14 days; assay type: functional
Rattus norvegicus [6] = assay: Inhibition of TNF-alpha production in rat joint after oral administration at 3 mg/Kg; assay type: functional
Rattus norvegicus [7] = assay: In vivo threshold minimum effective dose for inhibition of bone erosion and cartilage destruction in rat after oral bid dosing for 14 days; assay type: functional
[8] = Bioavailability of compound in rat plasma after oral administration; assay type: ADME, organism-based
[9] = as §1; assay type: ADME; parameters: route oral, time infinity; details: rat

Cytochrome P450 3A4, sequence (P08684 whole entry): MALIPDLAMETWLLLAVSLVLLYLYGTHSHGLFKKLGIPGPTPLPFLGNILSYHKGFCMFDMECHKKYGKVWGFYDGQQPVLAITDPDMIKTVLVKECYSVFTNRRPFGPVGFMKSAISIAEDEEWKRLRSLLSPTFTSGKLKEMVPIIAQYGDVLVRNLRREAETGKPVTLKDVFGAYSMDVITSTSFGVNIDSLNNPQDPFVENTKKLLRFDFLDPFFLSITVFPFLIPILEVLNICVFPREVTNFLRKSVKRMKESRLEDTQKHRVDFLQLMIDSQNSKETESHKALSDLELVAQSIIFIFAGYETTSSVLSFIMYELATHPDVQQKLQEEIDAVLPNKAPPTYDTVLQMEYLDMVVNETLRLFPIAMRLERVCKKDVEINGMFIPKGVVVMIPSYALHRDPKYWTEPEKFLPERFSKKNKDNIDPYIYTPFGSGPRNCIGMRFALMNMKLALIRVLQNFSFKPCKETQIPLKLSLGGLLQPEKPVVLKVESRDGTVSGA
Mitogen-activated protein kinase 14, sequence (Q16539 whole entry): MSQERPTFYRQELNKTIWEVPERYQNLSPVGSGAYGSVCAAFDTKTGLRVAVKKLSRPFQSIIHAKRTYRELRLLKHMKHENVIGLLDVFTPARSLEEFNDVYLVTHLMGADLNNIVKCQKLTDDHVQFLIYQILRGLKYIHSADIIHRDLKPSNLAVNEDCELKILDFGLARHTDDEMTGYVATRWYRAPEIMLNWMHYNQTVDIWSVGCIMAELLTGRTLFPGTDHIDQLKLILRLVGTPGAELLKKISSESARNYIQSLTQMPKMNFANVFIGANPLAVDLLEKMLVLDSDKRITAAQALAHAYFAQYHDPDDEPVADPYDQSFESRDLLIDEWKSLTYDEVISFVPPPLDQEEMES

Row | Compound | TMED50 (Mus musculus [1]) | IC50 (Cytochrome P450 3A4) | IC50 [2] | IC50 (Mus musculus [3]) | AUC 0-inf [4] | TMED50 (Rattus norvegicus [5]) | inhibition in vivo at 3 mg/kg (Rattus norvegicus [6]) | TMED50 (Rattus norvegicus [7]) | bioavailability [8] | AUC 0-inf [9]
1 | CC(C)S(=O)(=O)n1c(N)nc2ccc(-c3[nH]cnc3-c3ccc(F)cc3)cc21.CS(=O)(=O)O.CS(=O)(=O)O | 9.6 mg/kg | 800 nM | 4.3 nM | 65.7 nM | 1.4 µM·h |  |  |  |  | 
2 | CC(C)S(=O)(=O)n1c(N)nc2ccc(-c3c(-c4ccc(F)cc4)ncn3C3CCNCC3)cc21 |  |  | 125 nM | 4460 nM |  |  |  |  |  | 
3 | CC(C)CN1CCC(c2nc(-c3ccc4nc(N)n(S(=O)(=O)C(C)C)c4c3)c(-c3ccccc3)[nH]2)CC1 | 7.3 mg/kg | 5300 nM | 5.5 nM | 27.9 nM |  |  |  |  |  | 
4 | CC(C)S(=O)(=O)n1c(N)nc2ccc(-c3[nH]c(C(C)(C)C)nc3-c3ccc(F)cc3F)cc21.CS(=O)(=O)O | 2.2 mg/kg |  | 4.4 nM | 6.2 nM | 14.6 µM·h | 1.5 mg/kg | 81% | 8.1 mg/kg |  | 
5 | OCCC#Cc1nc(-c2ccc(F)cc2)c(-c2ccncc2)n1CCCc1ccccc1 [RWJ-67657] |  |  |  |  |  | >30 mg/kg | < 50% | >30 mg/kg |  | 
6 | CC(C)(C)c1nc(-c2ccc(F)cc2F)c(-c2ccc3nc(N)n(S(=O)(=O)C(C)(C)C)c3c2)[nH]1.CS(=O)(=O)O | 5.3 mg/kg |  | 4.8 nM | 1.6 nM | 28.3 µM·h | 1.5 mg/kg | 82% | 4.2 mg/kg |  | 
7 | COc1nccc(-c2c(-c3ccc(F)cc3)ncn2C2CCNCC2)n1 [SB-242235] |  |  |  |  |  | 5 mg/kg |  | 7 mg/kg |  | 
8 | Cc1ccc(-n2nc(C(C)(C)C)cc2NC(=O)Nc2ccc(OCCN3CCOCC3)c3ccccc23)cc1 [DORAMAPIMOD] |  |  |  |  |  | 15 mg/kg | 55% | 30 mg/kg |  | 
9 | CC(C)S(=O)(=O)n1c(N)nc2ccc(-c3[nH]c(C(C)(C)C)nc3-c3ccc(F)cc3)cc21.CS(=O)(=O)O.CS(=O)(=O)O | 3.9 mg/kg | 31800 nM | 15.9 nM | 31.1 nM | 13.5 µM·h |  |  |  |  | 
10 | CC(C)S(=O)(=O)n1c(N)nc2ccc(-c3nc(C4CCNCC4)[nH]c3-c3ccccc3)cc21 |  |  | 2.7 nM | 2880 nM |  |  |  |  |  | 
11 | CC(C)c1nc(-c2ccc(F)cc2)c(-c2ccc3nc(N)n(S(=O)(=O)C(C)C)c3c2)[nH]1.CS(=O)(=O)O | 4.9 mg/kg | 6100 nM | 4.5 nM | 28.6 nM | 12.8 µM·h |  |  |  |  | 
12 | CCc1nc(-c2ccc(F)cc2)c(-c2ccc3nc(N)n(S(=O)(=O)C(C)C)c3c2)[nH]1.CS(=O)(=O)O | 6.5 mg/kg | 4400 nM | 4.7 nM | 47.2 nM |  |  |  |  |  | 
13 | CC(C)S(=O)(=O)n1c(N)nc2ccc(-c3[nH]c(-c4c(Cl)cccc4Cl)nc3-c3ccccc3)cc21.CS(=O)(=O)O | 2.5 mg/kg |  | 15.3 nM | 3.4 nM | 17 µM·h |  |  |  | 55% | 
14 | CC(C)S(=O)(=O)n1c(N)nc2ccc(-c3nc(-c4c(F)cccc4F)[nH]c3-c3ccccc3)cc21 | 5.2 mg/kg | 6300 nM | 4.9 nM | 10.3 nM |  |  |  |  |  | 5.4 µM·h
15 | CC(C)S(=O)(=O)n1c(N)nc2ccc(-c3[nH]cnc3-c3ccccc3)cc21 | 19.8 mg/kg | 1600 nM | 4.2 nM | 31.8 nM | 3.7 µM·h |  |  |  |  | 
16 | CS(=O)(=O)O.CS(=O)(=O)O.Nc1nc2ccc(-c3[nH]c(-c4c(F)cccc4F)nc3-c3ccccc3)cc2n1S(=O)(=O)C1CCCC1 | 5.1 mg/kg | 13000 nM | 19.9 nM | 6 nM | 0.9 µM·h |  |  |  |  | 
17 | CC(C)S(=O)(=O)n1c(N)nc2ccc(-c3c(-c4ccc(F)cc4)ncn3C)cc21 |  |  | 20.7 nM | 720 nM |  |  |  |  |  | 
18 | CN(C)S(=O)(=O)n1c(N)nc2ccc(-c3[nH]c(-c4c(F)cccc4F)nc3-c3ccccc3)cc21.CS(=O)(=O)O.CS(=O)(=O)O | 12.5 mg/kg |  | 22.8 nM | 8.8 nM | 9.8 µM·h |  |  |  |  | 
